According to ChEMBL document CHEMBL1134405 (J Med Chem, 2001):
Activity calls are given as the source filed them. The calls are words filed in the database; no cut-off is given here. Peptide text beside a SMILES is read from it.

What was measured:
[1] = target: Glucagon receptor (Rattus norvegicus, UniProt P30082); test: IC50 value was expressed as inhibition of [125]glucagon specific binding.
In short: (§1)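 Incubation 10 min at 30 °C, then ice cooling and filtration on 0.45 μm cellulose acetate, gamma counting. Nonspecific binding taken with 1024 nM unlabeled peptide and subtracted. Read as % inhibition of specific binding. Triplicates, repeated twice.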

[2] = target: T1, Adenylate cyclase (Rattus norvegicus) (UniProt D4A3N4+P26770+Q04400+P26769+Q03343+P40146+Q8CFM9+P21932); test: Adenylate cyclase stimulation; Inactive up to 100 uM.; assay type: protein assay
[3] = target: T1, Adenylate cyclase (Rattus norvegicus); test: Maximum stimulation of adenylate cyclase.; assay type: protein assay
[4] = target: Glucagon receptor (Rattus norvegicus) (UniProt P30082); test: Relative binding by measuring competition for glucagon receptor between [125]glucagon and the compound.; in short: as §1
Chain of Glucagon receptor (Rattus norvegicus) (P30082 whole entry): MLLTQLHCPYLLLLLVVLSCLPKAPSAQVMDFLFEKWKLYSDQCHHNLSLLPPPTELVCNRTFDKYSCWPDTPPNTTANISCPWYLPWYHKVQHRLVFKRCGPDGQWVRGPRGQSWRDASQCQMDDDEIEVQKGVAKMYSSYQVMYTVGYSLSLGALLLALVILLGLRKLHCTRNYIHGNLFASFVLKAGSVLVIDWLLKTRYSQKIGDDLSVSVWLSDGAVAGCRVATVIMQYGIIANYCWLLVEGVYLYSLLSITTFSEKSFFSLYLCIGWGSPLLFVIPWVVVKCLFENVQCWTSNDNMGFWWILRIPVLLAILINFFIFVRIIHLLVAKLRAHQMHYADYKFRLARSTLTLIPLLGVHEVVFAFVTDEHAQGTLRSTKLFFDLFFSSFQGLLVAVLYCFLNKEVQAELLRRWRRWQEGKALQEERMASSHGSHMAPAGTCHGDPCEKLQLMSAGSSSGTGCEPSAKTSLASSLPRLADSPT

[5] = A dose-response plot was obtained by determining the response when the concentration of glucagon was varied while the concentration was kept same.

Chain of Glucagon receptor (P30082 whole entry): as above

IC50 [1] | IA [2] | Max stimulation [3] | Relative binding [4] | Compound | pA2 [5]
2300 nM |  |  |  | CSCC[C@H](NC(=O)[C@H](CC(C)C)NC(=O)[C@H](Cc1c[nH]c2ccccc12)NC(=O)[C@H](CCC(N)=O)NC(=O)[C@@H](NC(=O)[C@H](Cc1ccccc1)NC(=O)[C@H](CC(=O)O)NC(=O)[C@H](CCC(N)=O)NC(=O)[C@H](C)NC(=O)[C@H](CCCNC(=N)N)NC(=O)[C@H](CCCNC(=N)N)NC(C)=O)C(C)C)C(=O)N[C@@H](CC(N)=O)C(=O)N[C@H](C(N)=O)[C@@H](C)O | 
 | Inactive up to 100 uM | 0% | 0% | CC(=O)N[C@@H]1CSSC[C@H](C(N)=O)NC(=O)[C@@H](Cc2ccc(O)cc2)NC(=O)[C@H](CCCCN)NC(=O)[C@@H](CO)NC(=O)[C@H](Cc2ccc(O)cc2)NC1=O | 
 | Inactive up to 100 uM | 0% | 0.065% | CSCC[C@H](NC(=O)[C@H](CC(C)C)NC(=O)[C@H](Cc1c[nH]c2ccccc12)NC(=O)[C@H](CCC(N)=O)NC(=O)[C@@H](NC(=O)[C@H](Cc1ccccc1)NC(=O)[C@H](CC(=O)O)NC(=O)[C@H](CCC(N)=O)NC(=O)[C@H](C)NC(=O)[C@H](CCCN=C(N)N)NC(=O)[C@H](CCCN=C(N)N)NC(C)=O)C(C)C)C(=O)N[C@@H](CC(N)=O)C(=O)N[C@H](C(N)=O)[C@@H](C)O | 
 | Inactive up to 100 uM | 0% | 0% | CC(=O)N[C@@H](CS)C(=O)N[C@@H](Cc1ccc(O)cc1)C(=O)N[C@@H](CO)C(=O)N[C@@H](CCCCN)C(=O)N[C@@H](Cc1ccc(O)cc1)C(=O)N[C@@H](CS)C(N)=O (Ac-CYSKYC-NH2) | 
 | Inactive up to 100 uM | 0% | 30% | CC(=O)N[C@@H](Cc1ccccc1)C(=O)N[C@@H](CS)C(=O)N[C@@H](CO)C(=O)N[C@@H](CC(=O)O)C(=O)N[C@@H](Cc1ccc(O)cc1)C(=O)N[C@@H](CS)C(=O)N[C@@H](CCCCN)C(=O)N[C@@H](Cc1ccc(O)cc1)C(=O)N[C@@H](CC(C)C)C(N)=O (Ac-FCSDYCKYL-NH2) | 
 | Inactive up to 100 uM | 0% | 24% | CC(=O)N[C@@H](Cc1ccccc1)C(=O)N[C@@H](CS)C(=O)N[C@@H](CO)C(=O)N[C@@H](CC(=O)O)C(=O)N[C@@H](Cc1ccc(O)cc1)C(=O)N[C@@H](CO)C(=O)N[C@@H](CS)C(=O)N[C@@H](Cc1ccc(O)cc1)C(=O)N[C@@H](CC(C)C)C(N)=O (Ac-FCSDYSCYL-NH2) | 
 | Inactive up to 100 uM | 0% | 56% | CC(=O)N[C@@H](Cc1ccccc1)C(=O)N[C@@H](CS)C(=O)N[C@@H](CO)C(=O)N[C@@H](CC(=O)O)C(=O)N[C@@H](Cc1ccc(O)cc1)C(=O)N[C@@H](CO)C(=O)N[C@@H](CS)C(=O)N[C@@H](Cc1ccc(O)cc1)C(=O)N[C@@H](CC(C)C)C(=O)N[C@@H](CC(=O)O)C(N)=O (Ac-FCSDYSCYLD-NH2) | 
 | Inactive up to 100 uM | 0% | 32% | CC(=O)N[C@@H](Cc1ccccc1)C(=O)N[C@H](C(=O)N[C@@H](CO)C(=O)N[C@@H](CS)C(=O)N[C@@H](Cc1ccc(O)cc1)C(=O)N[C@@H](CO)C(=O)N[C@@H](CCCCN)C(=O)N[C@@H](Cc1ccc(O)cc1)C(=O)N[C@@H](CS)C(=O)N[C@@H](CC(=O)O)C(N)=O)[C@@H](C)O (Ac-FTSCYSKYCD-NH2) | 
 |  |  |  | CSCC[C@H](NC(=O)[C@H](CC(C)C)NC(=O)[C@H](Cc1c[nH]c2ccccc12)NC(=O)[C@H](CCC(N)=O)NC(=O)[C@@H](NC(=O)[C@H](Cc1ccccc1)NC(=O)[C@H](CC(=O)O)NC(=O)[C@H](CCC(N)=O)NC(=O)[C@H](C)NC(=O)[C@H](CCCN=C(N)N)NC(=O)[C@H](CCCN=C(N)N)NC(=O)[C@H](CO)NC(=O)[C@H](CC(=O)O)NC(=O)[C@H](CC(C)C)NC(=O)[C@H](Cc1ccc(O)cc1)NC(=O)[C@H](CCCCN)NC(=O)[C@H](CO)NC(=O)[C@H](Cc1ccc(O)cc1)NC(=O)CCCCCc1ccccc1)C(C)C)C(=O)N[C@@H](CC(N)=O)C(=O)N[C@H](C(N)=O)[C@@H](C)O (HELM PEPTIDE1{[O=C(CCCCCc1ccccc1)[*:2]].Y.S.K.Y.L.D.S.R.R.A.Q.D.F.V.Q.W.L.M.N.T.[am]}$$$$V2.0) | 7.37
131 nM |  |  |  | CSCC[C@H](NC(=O)[C@H](CC(C)C)NC(=O)[C@H](Cc1c[nH]c2ccccc12)NC(=O)[C@H](CCC(N)=O)NC(=O)[C@@H](NC(=O)[C@H](Cc1ccccc1)NC(=O)[C@H](CC(=O)O)NC(=O)[C@H](CCC(N)=O)NC(=O)[C@H](C)NC(=O)[C@H](CCCNC(=N)N)NC(=O)[C@H](CCCNC(=N)N)NC(=O)[C@H](CO)NC(=O)[C@H](CC(=O)O)NC(=O)[C@H](CC(C)C)NC(=O)[C@H](Cc1ccc(O)cc1)NC(=O)[C@H](CCCCN)NC(=O)[C@H](CO)NC(=O)[C@H](Cc1ccc(O)cc1)NC(=O)CCCCCc1ccccc1)C(C)C)C(=O)N[C@@H](CC(N)=O)C(=O)N[C@H](C(N)=O)[C@@H](C)O (HELM PEPTIDE1{[O=C(CCCCCc1ccccc1)[*:2]].Y.S.K.Y.L.D.S.R.R.A.Q.D.F.V.Q.W.L.M.N.T.[am]}$$$$V2.0) | 
 |  |  |  | CSCC[C@H](NC(=O)[C@H](CC(C)C)NC(=O)[C@H](Cc1c[nH]c2ccccc12)NC(=O)[C@H](CCC(N)=O)NC(=O)[C@@H](NC(=O)[C@H](Cc1ccccc1)NC(=O)[C@H](CC(=O)O)NC(=O)[C@H](CCC(N)=O)NC(=O)[C@H](C)NC(=O)[C@H](CCCN=C(N)N)NC(=O)[C@H](CCCN=C(N)N)NC(=O)[C@H](CO)NC(=O)[C@H](CC(=O)O)NC(=O)[C@H](CC(C)C)NC(=O)[C@H](Cc1ccc(O)cc1)NC(=O)[C@H](CCCCN)NC(=O)[C@H](CO)NC(=O)[C@H](Cc1ccc(O)cc1)NC(=O)CCCc1ccccc1)C(C)C)C(=O)N[C@@H](CC(N)=O)C(=O)N[C@H](C(N)=O)[C@@H](C)O (HELM PEPTIDE1{[O=C(CCCc1ccccc1)[*:2]].Y.S.K.Y.L.D.S.R.R.A.Q.D.F.V.Q.W.L.M.N.T.[am]}$$$$V2.0) | 7.38
21.2 nM |  |  |  | CSCC[C@H](NC(=O)[C@H](CC(C)C)NC(=O)[C@H](Cc1c[nH]c2ccccc12)NC(=O)[C@H](CCC(N)=O)NC(=O)[C@@H](NC(=O)[C@H](Cc1ccccc1)NC(=O)[C@H](CC(=O)O)NC(=O)[C@H](CCC(N)=O)NC(=O)[C@H](C)NC(=O)[C@H](CCCNC(=N)N)NC(=O)[C@H](CCCNC(=N)N)NC(=O)[C@H](CO)NC(=O)[C@H](CC(=O)O)NC(=O)[C@H](CC(C)C)NC(=O)[C@H](Cc1ccc(O)cc1)NC(=O)[C@H](CCCCN)NC(=O)[C@H](CO)NC(=O)[C@H](Cc1ccc(O)cc1)NC(=O)CCCc1ccccc1)C(C)C)C(=O)N[C@@H](CC(N)=O)C(=O)N[C@H](C(N)=O)[C@@H](C)O (HELM PEPTIDE1{[O=C(CCCc1ccccc1)[*:2]].Y.S.K.Y.L.D.S.R.R.A.Q.D.F.V.Q.W.L.M.N.T.[am]}$$$$V2.0) | 
 | Inactive up to 100 uM | 0% | 62% | CC(=O)N[C@@H](Cc1ccccc1)C(=O)N[C@H]1CSSC[C@@H](C(=O)N[C@@H](CCCCN)C(=O)N[C@@H](Cc2ccc(O)cc2)C(=O)N[C@@H](CC(C)C)C(N)=O)NC(=O)[C@H](Cc2ccc(O)cc2)NC(=O)[C@H](CC(=O)O)NC(=O)[C@H](CO)NC1=O (HELM PEPTIDE1{[ac].F.C.S.D.Y.C.K.Y.L.[am]}$PEPTIDE1,PEPTIDE1,3:R3-7:R3$$$V2.0) | 
 | Inactive up to 100 uM | 0% | 30% | CC(=O)N[C@@H](Cc1ccccc1)C(=O)N[C@H]1CSSC[C@@H](C(=O)N[C@@H](Cc2ccc(O)cc2)C(=O)N[C@@H](CC(C)C)C(=O)N[C@@H](CC(=O)O)C(N)=O)NC(=O)[C@H](CO)NC(=O)[C@H](Cc2ccc(O)cc2)NC(=O)[C@H](CC(=O)O)NC(=O)[C@H](CO)NC1=O (HELM PEPTIDE1{[ac].F.C.S.D.Y.S.C.Y.L.D.[am]}$PEPTIDE1,PEPTIDE1,3:R3-8:R3$$$V2.0) | 
 | Inactive up to 100 uM | 0% | 24% | CC(=O)N[C@@H](Cc1ccccc1)C(=O)N[C@H]1CSSC[C@@H](C(=O)N[C@@H](Cc2ccc(O)cc2)C(=O)N[C@@H](CC(C)C)C(N)=O)NC(=O)[C@H](CO)NC(=O)[C@H](Cc2ccc(O)cc2)NC(=O)[C@H](CC(=O)O)NC(=O)[C@H](CO)NC1=O (HELM PEPTIDE1{[ac].F.C.S.D.Y.S.C.Y.L.[am]}$PEPTIDE1,PEPTIDE1,3:R3-8:R3$$$V2.0) | 
 | Inactive up to 100 uM | 0% | 43% | CC(=O)N[C@@H](Cc1ccccc1)C(=O)N[C@H](C(=O)N[C@@H](CO)C(=O)N[C@H]1CSSC[C@@H](C(=O)N[C@@H](CC(=O)O)C(N)=O)NC(=O)[C@H](Cc2ccc(O)cc2)NC(=O)[C@H](CCCCN)NC(=O)[C@H](CO)NC(=O)[C@H](Cc2ccc(O)cc2)NC1=O)[C@@H](C)O (HELM PEPTIDE1{[ac].F.T.S.C.Y.S.K.Y.C.D.[am]}$PEPTIDE1,PEPTIDE1,5:R3-10:R3$$$V2.0) | 
800 nM |  |  |  | CSCC[C@H](NC(=O)[C@H](CC(C)C)NC(=O)[C@H](Cc1c[nH]c2ccccc12)NC(=O)[C@H](CCC(N)=O)NC(=O)[C@@H](NC(=O)[C@H](Cc1ccccc1)NC(=O)[C@H](CC(=O)O)NC(=O)[C@H](CCC(N)=O)NC(=O)[C@H](C)NC(=O)[C@H](CCCNC(=N)N)NC(=O)[C@H](CCCNC(=N)N)NC(=O)[C@H](CO)NC(=O)[C@H](CC(=O)O)NC(=O)[C@H](CC(C)C)NC(=O)[C@H](Cc1ccc2ccccc2c1)NC(=O)[C@H](CCCCN)NC(=O)[C@H](CO)NC(=O)[C@H](Cc1ccc2ccccc2c1)NC(C)=O)C(C)C)C(=O)N[C@@H](CC(N)=O)C(=O)N[C@H](C(N)=O)[C@@H](C)O (HELM PEPTIDE1{[ac].[O=C([C@H](Cc1ccc2ccccc2c1)N[*:1])[*:2]].S.K.[O=C([C@H](Cc1ccc2ccccc2c1)N[*:1])[*:2]].L.D.S.R.R.A.Q.D.F.V.Q.W.L.M.N.T.[am]}$$$$V2.0) | 
 |  |  |  | Ac-YSKYLDSRRAQDFVQWLMNT-NH2 [listing 1 of 2 here] | 7.44
60 nM |  |  |  | Ac-YSKYLDSRRAQDFVQWLMNT-NH2 [listing 2 of 2 here] | 
